Reference: ChEMBL document CHEMBL1255566, “Rigid analogues of the α2-adrenergic blocker atipamezole: small changes, big consequences” (J Med Chem, 2010)

Legend:
[1] = system: Mus musculus; experiment: Antihypothermic activity in ip dosed NMRI mouse assessed as inhibition of guanabenz-induced hypothermia administered 5 mins before guanabenz challenge measured after 25 mins; format: functional
Procedure, shortened: (§1)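 Mice got the compound by intraperitoneal injection or oral gavage before guanabenz challenge, and reversal of guanabenz-induced hypothermia was scored. Five animals were tested per dose. ED50 is the dose giving an inhibitory effect in 50% of guanabenz-treated animals, with 95% confidence limits.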

[2] = system: Mus musculus; experiment: Increase of normetanephrine level in NMRI mouse cortex at 10 mg/kg, ip after 1 hr microwave irradiation; format: functional; conditions: route intraperitoneal
Procedure, shortened: (§2)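 Single intraperitoneal dose; mice were killed by head-focused microwave irradiation 1 h later. Frontal cortex normetanephrine, an extracellular noradrenaline metabolite, was measured and expressed as increase relative to control animals, giving dose-response data across 0.16 to 10 mg/kg.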

[3] = system: Mus musculus; experiment: Ratio of ED50 for santihypothermic activity in po dosed NMRI mouse to ED50 for antihypothermic activity in ip dosed NMRI mouse; format: functional
Procedure, shortened: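 Guanabenz-induced hypothermia in mice, five animals per dose. ED50 (the dose inhibiting hypothermia in 50% of guanabenz-treated animals) was obtained after oral gavage and after intraperitoneal injection, and the ratio po/ip was then calculated.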

[4] = target: T1, Alpha-2C adrenergic receptor (Homo sapiens, UniProt P18825); experiment: Displacement of [3H]-RX821002 from human adrenergic Alpha-2C receptor expressed in rat C6 cells after 120 mins by liquid scintillation counting; format: cell-based
T1 sequence (P18825 whole entry): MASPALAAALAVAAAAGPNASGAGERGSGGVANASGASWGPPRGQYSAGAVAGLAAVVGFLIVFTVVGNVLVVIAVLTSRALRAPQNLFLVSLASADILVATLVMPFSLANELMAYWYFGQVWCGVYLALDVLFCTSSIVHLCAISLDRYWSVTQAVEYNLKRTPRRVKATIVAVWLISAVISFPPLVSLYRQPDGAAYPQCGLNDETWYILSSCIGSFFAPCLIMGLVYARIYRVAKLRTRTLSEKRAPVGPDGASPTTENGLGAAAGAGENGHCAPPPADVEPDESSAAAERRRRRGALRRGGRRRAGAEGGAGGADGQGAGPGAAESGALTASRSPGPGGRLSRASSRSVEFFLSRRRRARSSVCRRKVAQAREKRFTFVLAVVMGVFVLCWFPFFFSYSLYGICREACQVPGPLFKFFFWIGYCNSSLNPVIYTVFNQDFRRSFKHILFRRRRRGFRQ

[5] = target: T2, Alpha-1B adrenergic receptor (Homo sapiens, UniProt P35368); experiment: Displacement of [3H]-prazosin from human adrenergic alpha-1b receptor expressed in CHO cells after 120 mins by liquid scintillation counting; format: cell-based
T2 sequence (P35368 whole entry): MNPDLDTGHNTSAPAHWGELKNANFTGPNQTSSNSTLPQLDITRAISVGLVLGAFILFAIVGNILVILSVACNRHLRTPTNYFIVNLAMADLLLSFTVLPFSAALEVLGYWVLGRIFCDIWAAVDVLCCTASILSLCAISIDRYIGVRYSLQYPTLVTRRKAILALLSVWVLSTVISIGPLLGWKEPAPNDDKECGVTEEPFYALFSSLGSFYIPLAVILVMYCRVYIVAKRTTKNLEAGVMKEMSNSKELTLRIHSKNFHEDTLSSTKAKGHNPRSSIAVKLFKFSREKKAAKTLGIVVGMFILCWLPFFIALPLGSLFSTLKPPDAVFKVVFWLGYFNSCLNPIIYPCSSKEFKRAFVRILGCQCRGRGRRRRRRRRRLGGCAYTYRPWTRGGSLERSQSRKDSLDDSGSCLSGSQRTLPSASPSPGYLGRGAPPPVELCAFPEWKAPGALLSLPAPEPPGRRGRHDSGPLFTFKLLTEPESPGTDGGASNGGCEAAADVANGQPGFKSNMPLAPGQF
Procedure, shortened: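 Competition binding at human α1b receptors stably expressed in CHO cells. Affinity values are means ± SEM of at least two experiments, each in duplicate.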

[6] = target: T3, Alpha-2B adrenergic receptor (Homo sapiens, UniProt P18089); experiment: Displacement of [3H]-RX821002 from human adrenergic alpha2B receptor expressed in rat C6 cells after 120 mins by liquid scintillation counting; format: cell-based
T3 sequence (P18089 whole entry): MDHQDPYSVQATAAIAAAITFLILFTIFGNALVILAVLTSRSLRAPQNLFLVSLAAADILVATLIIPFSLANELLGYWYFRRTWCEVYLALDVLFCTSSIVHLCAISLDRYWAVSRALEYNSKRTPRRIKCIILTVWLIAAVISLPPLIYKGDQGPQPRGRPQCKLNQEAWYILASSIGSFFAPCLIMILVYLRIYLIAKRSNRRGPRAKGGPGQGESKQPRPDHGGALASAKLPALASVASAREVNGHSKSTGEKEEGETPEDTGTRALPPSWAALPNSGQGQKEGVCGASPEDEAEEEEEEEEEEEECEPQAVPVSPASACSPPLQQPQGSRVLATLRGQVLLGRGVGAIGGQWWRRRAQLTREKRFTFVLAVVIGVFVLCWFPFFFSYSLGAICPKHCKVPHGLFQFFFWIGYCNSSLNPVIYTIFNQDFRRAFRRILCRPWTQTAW

[7] = system: Mus musculus; experiment: Antihypothermic activity in po dosed NMRI mouse assessed as inhibition of guanabenz-induced hypothermia administered 35 mins before guanabenz challenge measured after 25 mins; format: functional; procedure, shortened: as §1
[8] = target: T4, Alpha-2A adrenergic receptor (Homo sapiens, UniProt P08913); experiment: Displacement of [3H]-RX821002 from human adrenergic alpha2A receptor expressed in rat C6 cells after 120 mins by liquid scintillation counting; format: cell-based
T4 sequence (P08913 whole entry): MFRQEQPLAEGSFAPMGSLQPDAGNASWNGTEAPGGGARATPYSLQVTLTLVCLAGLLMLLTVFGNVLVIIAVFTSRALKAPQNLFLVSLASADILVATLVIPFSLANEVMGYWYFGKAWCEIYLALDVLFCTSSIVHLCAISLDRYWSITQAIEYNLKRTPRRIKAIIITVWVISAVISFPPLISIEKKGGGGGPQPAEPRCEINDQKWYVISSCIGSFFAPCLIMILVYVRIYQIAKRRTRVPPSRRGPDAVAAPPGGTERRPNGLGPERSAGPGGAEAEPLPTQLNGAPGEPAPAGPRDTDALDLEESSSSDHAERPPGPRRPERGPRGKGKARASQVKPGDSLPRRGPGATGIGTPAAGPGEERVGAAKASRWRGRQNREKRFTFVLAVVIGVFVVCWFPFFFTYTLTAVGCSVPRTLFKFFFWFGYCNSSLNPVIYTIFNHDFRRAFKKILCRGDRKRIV
Procedure, shortened: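 Competition binding at human α2A receptors expressed in C6 glial cells. Affinity values are means ± SEM of at least two experiments, each in duplicate.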

[9] = target: T5, Alpha-2A adrenergic receptor (Homo sapiens) (UniProt P08913); experiment: Antagonist activity at human adrenergic alpha2A receptor expressed in CHO cells assessed as inhibition of adrenaline-induced [35S]GTPgammaS binding after 30 mins by scintillation counting; format: functional, cell-based
T5 sequence (whole entry): T4 sequence (P08913 whole entry)
Procedure, shortened: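 Inhibition of adrenaline-stimulated [35S]GTPγS binding in CHO cells expressing human α2A receptors. Compounds were also run alone to check for any stimulation of [35S]GTPγS binding. Antagonist potency is reported as pKB, taken as the potency that inhibits 50% of adrenaline-induced binding.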

[10] = system: Rattus norvegicus; experiment: Cardiotoxicity in pithed Sprague-Dawley rat assessed as increase of diastolic pressure at > 0.63 ug/kg, iv; format: toxicity, organism-based; conditions: in vivo, 0.00063 mg/kg
[11] = system: Rattus norvegicus; experiment: Cardiotoxicity in pithed Sprague-Dawley rat assessed as increase of diastolic pressure at 2.5 ug/kg, iv in presence of prazosin; format: toxicity, organism-based; conditions: in vivo, 0.0025 mg/kg
[12] = system: Mus musculus; experiment: Increase of normetanephrine level in NMRI mouse cortex at 0.16 to 10 mg/kg, ip after 1 hr microwave irradiation; format: functional; conditions: dose mg/kg 0.16-10; route intraperitoneal; procedure, shortened: as §2
[13] = system: Rattus norvegicus; experiment: Cardiotoxicity in pithed Sprague-Dawley rat assessed as increase of diastolic pressure at 2.5 ug/kg, iv in presence of rauwolscine; format: toxicity, organism-based; conditions: in vivo, 0.0025 mg/kg
[14] = system: Rattus norvegicus; experiment: Cardiotoxicity in anesthetized Sprague-Dawley rat assessed as increase of diastolic pressure at up to 0.16 ug/kg, iv; format: toxicity, organism-based; conditions: in vivo, 0.00016 mg/kg
[15] = system: Rattus norvegicus; experiment: Cardiotoxicity in anesthetized Sprague-Dawley rat assessed as increase of diastolic pressure at 10 ug/kg, iv; format: toxicity, organism-based; conditions: in vivo, 0.01 mg/kg
[16] = system: Mus musculus; experiment: Increase of normetanephrine level in ip dosed NMRI mouse cortex after 1 hr microwave irradiation; format: functional, organism-based; procedure, shortened: as §2
[17] = Mus musculus, NMRI, ip, read-out: ED50
[18] = Mus musculus, NMRI, po, read-out: ED50

Row | Compound | Ki [4] [nM] | Ki [5] [nM] | Ki [6] [nM] | Ki [8] [nM] | pKb [9] | ED50 [1, 17] [mg/kg] | Activity [2] [%] | Ratio ED50 [3] | ED50 [7, 18] [mg/kg] | ED50 [1] [mg/kg] | Activity [10] | Activity [11] | Activity [12] [%] | Activity [13] | Activity [14] | ED50 [7] [mg/kg] | Activity [15] [mmHg] | Activity [16]
1 | CNCCCN1c2ccccc2CCc2ccccc21 [DESIPRAMINE] |  |  |  |  |  |  | 223 |  |  |  |  |  |  |  |  |  |  | 
2 | CCC[C@H]1c2ccccc2[C@H]2C[C@]21c1c[nH]cn1 (relative stereo) | 1.48 | 8.91 | 2.29 | 0.851 | 8.7 | 0.1 |  | 1.2 | 0.12 |  |  |  |  |  |  |  |  | 
3 | CCO[C@H]1c2ccccc2[C@H]2C[C@]21c1c[nH]cn1 (relative stereo) | 10.2 | 39.8 | 9.77 | 3.31 | 8.36 | 0.16 |  | 0.2 | 0.03 |  |  |  |  |  |  |  |  | 
4 | CC[C@H]1c2ccccc2[C@H]2C[C@]21c1c[nH]cn1 (relative stereo) | 1.26 | 40.7 | 1.62 | 0.513 | 8.91 | 0.03 |  | 1.3 | 0.04 |  |  |  |  |  |  |  |  | 
5 | c1ccc2c(c1)C[C@]1(c3cnc[nH]3)C[C@H]21 (stereo in doubt; (+)-1) | 0.263 | 3.55 | 0.275 | 0.0794 |  |  |  | 3.5 |  | 0.02 | Toxic | Toxic | 3096 | Non-toxic | Non-toxic | 0.07 | 26 | 
6 | c1ccc2c(c1)C[C@]1(c3c[nH]cn3)C[C@H]21 (stereo in doubt; (+)-1) |  |  |  |  | 9.64 |  |  |  |  |  |  |  |  |  |  |  |  | Dose-dependent effect

Continued, in another order:

Row | Ki [4] [nM] | Ki [5] [nM] | Ki [6] [nM] | Ki [8] [nM] | pKb [9] | Compound | ED50 [1, 17] [mg/kg] | Activity [2] [%] | Ratio ED50 [3] | ED50 [7, 18] [mg/kg] | ED50 [1] [mg/kg] | Activity [10] | Activity [11] | Activity [12] [%] | Activity [13] | Activity [14] | ED50 [7] [mg/kg] | Activity [15] [mmHg] | Activity [16]
7 | 13.8 | 2090 | 6.76 | 7.24 | 7.84 | CCC1(c2c[nH]cn2)Cc2ccc(F)cc2C1 (configuration not stated) [FIPAMEZOLE] | 0.47 | 247 | 4 | 1.87 |  |  |  |  |  |  |  |  | 
8 |  |  |  |  | 8.05 | CCC1(c2c[nH]cn2)Cc2ccccc2C1 [ATIPAMEZOLE] | 0.19 | 258 | 10.3 | 1.95 |  |  |  |  |  |  |  |  | 
9 | 2.82 | 39.8 | 0.912 | 0.447 | 8.66 | C[C@]12CC1(c1c[nH]cn1)Cc1ccccc12 (single isomer, unassigned) | 0.06 |  | 11 | 0.66 |  |  |  |  |  |  |  |  | 
